Results taken from ChEMBL document CHEMBL2062397, “N-heterocyclic dicarboxylic acids: broad-spectrum inhibitors of metallo-β-lactamases with co-antibacterial effect against antibiotic-resistant bacteria” (Bioorg Med Chem Lett, 2012).
Activity calls are given as the source filed them. The rule behind the calls is not given here.

Tests used:
[1] = Competitive inhibition of L1 using cezafolin as substrate incubated for 30 mins prior to substrate addition by Lineweaver-burk plot analysis
Procedure, shortened: (§1)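 Purified CcrA (Bacteroides fragilis) or L1 (S. maltophilia), over-expressed. Cefazolin substrate at several concentrations, inhibitor concentration varied from 0. Enzyme and inhibitor preincubated 30 min. Run in 50 mM Tris pH 7.0 at 25 °C with UV–Vis spectrophotometric read-out. Inhibition mode from Lineweaver–Burk plots; Ki determined.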

Staphylococcus aureus [2] = assay: Inhibition of metallo-beta-lactamase in methicillin-resistant Staphylococcus aureus isolate 2 assessed as reduction in vancomycin MIC after 24 hrs by macrobroth dilution assay
Procedure, shortened: (§2)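 Macrobroth twofold dilution in Mueller–Hinton (MH) medium. Each tube held inhibitor stock plus antibiotic from a 1280 µg/ml stock, serially twofold diluted. Final inoculum was 5 × 10⁵ CFU/ml. MIC was read after 24 h at 37 °C, with inhibitor present or absent, in duplicate.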

Klebsiella pneumoniae = assay: Inhibition of metallo-beta-lactamase in Klebsiella pneumoniae ATCC 700603 assessed as reduction in cefazolin MIC after 24 hrs by macrobroth dilution assay
Procedure, shortened: (§3)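 Macrobroth twofold antibiotic dilutions in Mueller–Hinton medium, tubes with or without inhibitor. Strains were E. coli BL21(DE3) carrying pMSZ02-CcrA, pET-26b-ImiS or pET26b-L1, and K. pneumoniae ATCC 700603. Incubated 37 °C for 24 h; MIC read. Duplicate.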

Staphylococcus aureus [3] = assay: Inhibition of metallo-beta-lactamase in methicillin-resistant Staphylococcus aureus isolate 1 assessed as reduction in vancomycin MIC after 24 hrs by macrobroth dilution assay; procedure, shortened: as §2
[4] = Competitive inhibition of CcrA using cezafolin as substrate incubated for 30 mins prior to substrate addition by Lineweaver-burk plot analysis; procedure, shortened: as §1
[5] = system: Escherichia coli BL21(DE3); assay: Inhibition of L1 in Escherichia coli BL21(DE3) assessed as reduction in cefazolin MIC after 24 hrs by macrobroth dilution assay; procedure, shortened: as §3
Staphylococcus aureus [6] = assay: Inhibition of metallo-beta-lactamase in methicillin-resistant Staphylococcus aureus isolate 1 assessed as reduction in cefazolin MIC after 24 hrs by macrobroth dilution assay; procedure, shortened: as §2
Staphylococcus aureus [7] = assay: Inhibition of metallo-beta-lactamase in methicillin-resistant Staphylococcus aureus isolate 2 assessed as reduction in cefazolin MIC after 24 hrs by macrobroth dilution assay; procedure, shortened: as §2
[8] = system: Escherichia coli BL21(DE3); assay: Inhibition of CcrA in Escherichia coli BL21(DE3) assessed as reduction in cefazolin MIC for after 24 hrs by macrobroth dilution assay; design: scale not given: the % may be the effect or the level left; procedure, shortened: as §3
[9] = system: Escherichia coli BL21(DE3); assay: Inhibition of Imis in Escherichia coli BL21(DE3) assessed as reduction in cefazolin MIC after 24 hrs by macrobroth dilution assay; design: scale not given: the % may be the effect or the level left; conditions: in the assay text read “imipenem” for “cefazolin”; procedure, shortened: as §3
[10] = Inhibition of ImiS using imipenem as substrate up to 50 uM incubated for 30 mins prior to substrate addition
[11] = Competitive inhibition of ImiS using imipenem as substrate incubated for 30 mins prior to substrate addition by Lineweaver-burk plot analysis
[12] = Inhibition of L1 using cezafolin as substrate up to 50 uM incubated for 30 mins prior to substrate addition
[13] = Inhibition of CcrA using cezafolin as substrate up to 50 uM incubated for 30 mins prior to substrate addition
[14] = Noncompetitive inhibition of CcrA using cezafolin as substrate incubated for 30 mins prior to substrate addition by Lineweaver-burk plot analysis; procedure, shortened: as §1
[15] = Noncompetitive inhibition of ImiS using imipenem as substrate incubated for 30 mins prior to substrate addition by Lineweaver-burk plot analysis

SMILES | Ki [1] [nM] | Activity (Staphylococcus aureus [2]) | Activity (Klebsiella pneumoniae) | Activity (Staphylococcus aureus [3]) | Ki [4] [nM] | Activity [5] | Activity (Staphylococcus aureus [6]) | Activity (Staphylococcus aureus [7]) | Activity [8] | Activity [9] | inhibition [10] | Ki [11] [µM] | inhibition [12] | inhibition [13] | Ki [14] [µM] | Ki [15] [µM]
O=C(O)C1COC(C(=O)O)N1 (configuration not stated) | 1900 | inactive | Active | inactive | 1100 | Active | inactive | inactive | Active | inactive | inactive |  |  |  |  | 
O=C(O)C1CSC(C(=O)O)N1 (configuration not stated) [TIDIACIC] | 1800 | inactive | Active | inactive | 640 | Active | inactive | inactive | Active | Active |  | 7.1 |  |  |  | 
Sc1nnc(-c2ccncc2)[nH]1 |  | inactive | inactive | inactive |  | inactive | inactive | inactive | inactive | inactive | inactive |  | inactive | inactive |  | 
Sc1nnc(-c2ccccn2)[nH]1 |  | inactive | inactive | inactive |  | inactive | inactive | inactive | inactive | inactive | inactive |  | inactive | inactive |  | 
S=c1[nH]nc(-c2ccncc2)s1 |  | inactive | inactive | inactive |  | inactive | inactive | inactive | 50% | 50% |  |  | inactive |  | 5.9 | 6.8
O=C(O)C1CCC(C(=O)O)N1 (configuration not stated) | 690 | inactive | Active | inactive | 730 | Active | inactive | inactive | Active | inactive | inactive |  |  |  |  | 
Sc1nnc(-c2ccccn2)s1 |  | inactive | inactive | inactive |  | inactive | inactive | inactive | 50% | 50% |  |  | inactive |  | 5.4 | 3.5
